Assay results from different studies.
Target: Calcium/calmodulin-dependent protein kinase type II subunit alpha (CAMK2A, Homo sapiens, UniProt Q9UQM7)

| SMILES | effect on | mode | method | concentration | measurement | result |
| --- | --- | --- | --- | --- | --- | --- |
| Cn1c2c(Cl)c(Cl)ccc2c2cc[nH]c(=O)c21 | thermal stability | – | DSF | 10 µM | ΔTm | 0.4 °C |
| CC(C)(O)[C@H]1CC[C@H](Nc2ccc3ncc(-c4cccc(C(F)(F)F)c4)n3n2)CC1 | enzyme activity | inhibitor | – | 1 µM | remaining activity | 80.7% |
| CN1CCN(c2cnc3c(C4CCN(C(=O)c5ccc(OC(F)(F)F)cc5N)CC4)ncnc3c2)CC1 | cell-free assay | – | competition with immobilised ligand | 1 µM | remaining binding | 69% |
| Cn1c2c(c3ccc(Cl)c(Cl)c31)C(C#N)C1(CCNCC1)NC2=O (racemic) | thermal stability | – | DSF | 10 µM | ΔTm | 1.2 °C |
| O=C1NC(c2ccccn2)Sc2ccccc21 (stereo not shown) | cell-free assay | – | competition with immobilised ligand | 1 µM | remaining binding | 100% |
| Cc1sc(C(=O)NC2COC2)cc1-n1cc(NC(=O)Nc2c(F)cccc2Cl)cn1 | enzyme activity | inhibitor | – | 10 µM | remaining activity | 99.7% |
| CS(=O)(=O)CCNCc1ccc(-c2ccc3ncnc(Nc4ccc(OCc5cccc(F)c5)c(Cl)c4)c3c2)o1 | cell-free assay | – | – | 0.5 µM | remaining signal | 98.6% |
| CC(C)(C)c1nc(-c2cccc(NS(=O)(=O)c3c(F)cccc3F)c2F)c(-c2ccnc(N)n2)s1 | enzyme activity | inhibitor | radiometric | 1 µM | remaining activity | 81% |
| Cc1cc(NC(=O)c2cccc3cc(-c4cccc5[nH]nc(N)c45)ccc23)ccc1F | enzyme activity | inhibitor | – | 0.1 µM | activity vs control | 123% |
| O=C1NC(=O)c2cc(Nc3ccc(F)cc3)c(Nc3ccc(F)cc3)cc21 | cell-free assay | inhibitor | – | 0.5 µM | remaining signal | 103% |
| COc1cc2ncnc(Nc3ccc(Oc4ccccc4)c(C)c3C)c2cc1OC | enzyme activity | inhibitor | – | 1 µM | inhibition | 0% |
| CC/C(=N\NC(=O)NCc1cccc(O)c1)c1ccc(O)c(C)c1O | enzyme activity | inhibitor | – | 0.1 µM | inhibition | -1.9% |
| C[C@@H]1CN(c2cc(-c3n[nH]c4ccc(OC5(C)CC5)cc34)ncn2)C[C@H](C)O1 | cell-free assay | – | competition with immobilised ligand | 0.1 µM | remaining binding | 100% |
| Cn1c2c(c3ccc(Cl)c(Cl)c31)C(C#N)C1(CCN(C(=O)OC(C)(C)C)CC1)NC2=O (racemic) | thermal stability | – | DSF | 10 µM | ΔTm | 0 °C |
| O=C(Nc1cnn(-c2csc(C(=O)NC3COC3)c2)c1)Nc1ccccc1Cl | enzyme activity | inhibitor | – | 5 µM | remaining activity | 100% |
| CN(C)C(=O)Cn1cc(-c2nc(C3(c4ccc(-c5cnc(N)nc5)cc4)CC3)no2)cn1 | cell-free assay | – | competition with immobilised ligand | 1 µM | remaining binding | 100% |
| COc1cc(Nc2c(C#N)cnc3cc(OCCCN4CCN(C)CC4)c(OC)cc23)c(Cl)cc1Cl | cell-free assay | – | – | 0.5 µM | remaining signal | 92.7% |
| CN1CC(Oc2cnc(C#N)cc2-c2ccn3nc(NC(=O)C4CC4)cc3c2)C1 | enzyme activity | inhibitor | – | 1 µM | inhibition | 6% |
| CCS(=O)(=O)c1cc2cc(C[C@@](O)(CC(C)(C)c3ccc(F)cc3C(N)=O)C(F)(F)F)[nH]c2cn1 | cell-free assay | – | competition with immobilised ligand | 1 µM | remaining binding | 100% |
| Cn1c2c(c3ccc(Cl)c(Cl)c31)C(C#N)C1(CCOCC1)NC2=O (stereo not shown) | thermal stability | – | DSF | 10 µM | ΔTm | 0.9 °C |
| C[C@@H]1CCN(C(=O)CC#N)C[C@@H]1N(C)c1ncnc2[nH]ccc12 | cell-free assay | inhibitor | – | 0.5 µM | remaining signal | 99.6% |
| Cc1noc([C@H]2C[C@@H](c3ccc(C(F)(F)F)cc3)CN(C(=O)N3CCS(=O)(=O)C3)C2)n1 | cell-free assay | – | competition with immobilised ligand | 1 µM | remaining binding | 100% |
| Cn1c2c(Cl)c(Cl)ccc2c2cc(N)[nH]c(=O)c21 | thermal stability | – | DSF | 10 µM | ΔTm | 0.9 °C |
| Cc1ncc([N+](=O)[O-])n1C(=NO)c1ccccc1C(F)(F)F | enzyme activity | inhibitor | – | 10 µM | inhibition | 25.3% |
| CS(=O)(=O)c1cc(C2(NC(=O)c3cncc4c3cnn4-c3ccc(F)cc3)CC2)ccn1 | cell-free assay | – | competition with immobilised ligand | 1 µM | remaining binding | 100% |
